The text below walks through data of PubChem BioAssay AID588760 (Johns Hopkins Ion Channel Center, 2011).

In the assay the target is Inward rectifier potassium channel 2 (Mus musculus) (UniProt P35561). Description: off-target blockade of inward rectifier Kir2.1 – cell-based, FluxOR thallium flux, CRC round 3, selectivity assay for KCNK9 inhibitor project, SAR follow-up (AID 588760). In a few lines: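 Assay system: FluxOR-loaded Kir2.1 HEK293 cells; Also added: K2SO4/Tl2SO4 stimulus; Replicates: at least duplicate measurements per concentration; Measured by: kinetic fluorescence of thallium-sensitive dye; Incubation: dye loading 90 min RT, compound 20 min RT pre-stimulus.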
Sequence of Inward rectifier potassium channel 2 (Mus musculus) (P35561 whole entry, looked up): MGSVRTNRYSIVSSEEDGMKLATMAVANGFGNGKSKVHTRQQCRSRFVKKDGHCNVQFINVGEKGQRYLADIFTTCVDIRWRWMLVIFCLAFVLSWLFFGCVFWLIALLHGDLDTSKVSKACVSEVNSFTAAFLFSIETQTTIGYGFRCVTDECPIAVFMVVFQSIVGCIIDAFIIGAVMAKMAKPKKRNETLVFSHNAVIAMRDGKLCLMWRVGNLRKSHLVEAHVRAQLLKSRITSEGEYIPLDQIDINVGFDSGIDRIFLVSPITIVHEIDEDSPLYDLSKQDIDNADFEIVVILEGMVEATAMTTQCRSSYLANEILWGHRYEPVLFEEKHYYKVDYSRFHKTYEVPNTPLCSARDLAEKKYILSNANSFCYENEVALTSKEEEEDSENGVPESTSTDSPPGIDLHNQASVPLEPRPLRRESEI

Activity calls are given as the source filed them.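 Rule for the calls: active = fitted dose response curve and peak inhibition of the Kir2.1 potassium channel above 30% at some dose; inactive = no dose response or no inhibition at any dose.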

For the compound `CC(C1CC2CCC1C2)n1c(SCC(=O)c2ccccc2)nnc1-c1ccco1` (stereo unspecified), the compound was classed as inactive.

Take `CC(C1CC2CCC1C2)n1c(-c2cccc(N(C)C)c2)n[nH]c1=S` (stereo unspecified): the compound was classed as inactive.

Take `CC(C1CCCCC1)n1c(-c2ccco2)n[nH]c1=S` (stereo unspecified): the outcome was inactive.

As for `COc1cccc(-c2n[nH]c(=S)n2C(C)C2CC3CCC2C3)c1OC` (stereo unspecified), the compound was called inactive.

With `COc1ccccc1C(=O)Nc1cc(NC(=O)c2ccccc2C(C)C)ccc1F`, the result was inactive.

As to `S=c1[nH]nc(-c2ccco2)n1C1CC2CCC1C2` (stereo unspecified), the call was inactive.

For the compound `COc1cccc(C(=O)CSc2nnc(-c3ccco3)n2C(C)C2CC3CCC2C3)c1` (stereo unspecified), the outcome was inactive.

In the case of `CC(C1CC2CCC1C2)n1c(-c2ccco2)n[nH]c1=S` (stereo unspecified), the result was inactive.

As for `COc1cccc(Cc2n[nH]c(=S)n2C(C)C2CC3CCC2C3)c1` (stereo unspecified), the compound was called inactive.

Turning to `CC(C1CC2CCC1C2)n1c(-c2cccc(F)c2)n[nH]c1=S` (stereo unspecified), the compound was classed as inactive.

On to `CC(C1CC2CCC1C2)n1c(-c2ccccc2F)n[nH]c1=S` (stereo unspecified), for which the call was inactive.

Regarding `C[C@H](C1CCCCC1)n1c(-c2ccco2)n[nH]c1=S`, the compound was called inactive.

As to `COc1ccc(CCSc2nnc(-c3ccco3)n2C(C)C2CC3CCC2C3)cc1OC` (stereo unspecified), the call was inactive.

Consider `CC(CC1CC2CCC1C2)n1c(-c2ccco2)n[nH]c1=S` (stereo unspecified), for which the call was inactive.

As for `CC(C1CC2CCC1C2)n1c(-c2ccncc2)n[nH]c1=S` (stereo unspecified), the compound was called inactive.

As to `COc1cccc(-c2nnc(S(C)(=O)=O)n2C(C)C2CC3CCC2C3)c1` (stereo unspecified), the call was inactive.

As to `CC(C1CC2CCC1C2)N(C)C(=O)c1ccco1` (stereo unspecified), the result was inactive.

As to `COc1ccccc1C(=O)Nc1cccc(NC(=O)c2cccc3ccccc23)c1`, the call was inactive.

With `CC(CCC1CCCC1)n1c(-c2ccco2)n[nH]c1=S` (stereo unspecified), the compound was called inactive.

For `CC(C1CC2CCC1C2)n1c(-c2ccccn2)n[nH]c1=S` (stereo unspecified), the outcome was inactive.

For `CC(NC(=O)c1ccco1)C1CC2CCC1C2` (stereo unspecified), the outcome was inactive.
